The record followed here is ChEMBL document CHEMBL4425108, “A Selective and Slowly Reversible Inhibitor of l-Type Amino Acid Transporter 1 (LAT1) Potentiates Antiproliferative Drug Efficacy in Cancer Cells” (J Med Chem, 2016).

Series [1] deals with T1, Large neutral amino acids transporter small subunit 1 (Homo sapiens, UniProt Q01650). The series can be described thus: Competitive inhibition of [14C]-L-leucine uptake at LAT1 in human MCF7 cells preincubated for 5 mins followed by addition of substrate measured during 5 mins by liquid scintillation counting. It counts as cell-based.
Series [2] in a line: Fraction unbound in mouse prostate at 23 umol/kg, ip administered as bolus by LC-MS analysis. The class given is ADME, organism-based, Prostate gland. Put shortly: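 Unbound fraction was measured by equilibrium dialysis at 100 µM in mouse plasma and in brain, liver, kidney, heart and prostate homogenates.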
A short description of series [3]: AUC (0 to 480 min) in mouse kidney at 23 umol/kg, ip administered as bolus by LC-MS analysis. It counts as ADME, organism-based. On the set-up: time < 8 hr, dose 23 umol/kg, route intraperitoneal. As to conditions: in vivo, 8 h. Put shortly: (§1)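 Male adult mice (25 ± 5 g) given a single i.p. bolus at 23 µmol/kg. The dosing solution was 1.36 mM in 10% (v/v) DMSO, 20% (w/v) hydroxypropyl-β-cyclodextrin and 0.9% NaCl. Animals were decapitated at seven time points from 10 to 480 min. Plasma and tissues were acetonitrile-precipitated with repaglinide internal standard and analysed by LC-MS. Parameters were derived from concentration–time data, mean ± SEM (n=3).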

The target of series [4] is T1, Large neutral amino acids transporter small subunit 1. The series can be described thus: Drug uptake in human MCF7 cells assessed as LAT1 mediated drug transport per mg of protein at 100 uM measured 30 mins after cold wash by HPLC analysis. The class given is ADME, cell-based. As to conditions: mcf7, 0.5 h. Put shortly:
(§2)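 MCF-7 monolayers were incubated with 100 µM compound in HBSS at 37 °C for 5 or 30 min. Cells got three washes with ice-cold or warm (37 °C) HBSS; in the warm 30 min arm they were washed after 5 min and again after 30 min. Lysates (0.1 M NaOH) were quantified by HPLC-UV against a spiked lysate standard curve and normalised to protein (Bio-Rad assay).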

Series [5] has the same target. The series can be described thus: Competitive binding to LAT1 in human MCF7 cells at 100 uM after 30 mins in presence of OATP 1A2/2B1 inhibitor naringin by HPLC analysis. The class given is cell-based. The essentials:
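MCF-7 cells incubated 30 min at 37 °C in HBSS (pH 7.4) holding 100 µM test compound plus 500 µM competitor. Cells washed three times with ice-cold HBSS and lysed in 0.1 M NaOH. Cell-associated compound measured by HPLC against a lysate-spiked standard curve and normalised to protein. Mean ± SD, n=3.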

In series [6] the target is T2, Large neutral amino acids transporter small subunit 2 (Homo sapiens) (UniProt Q9UHI5).
T2 sequence (whole entry): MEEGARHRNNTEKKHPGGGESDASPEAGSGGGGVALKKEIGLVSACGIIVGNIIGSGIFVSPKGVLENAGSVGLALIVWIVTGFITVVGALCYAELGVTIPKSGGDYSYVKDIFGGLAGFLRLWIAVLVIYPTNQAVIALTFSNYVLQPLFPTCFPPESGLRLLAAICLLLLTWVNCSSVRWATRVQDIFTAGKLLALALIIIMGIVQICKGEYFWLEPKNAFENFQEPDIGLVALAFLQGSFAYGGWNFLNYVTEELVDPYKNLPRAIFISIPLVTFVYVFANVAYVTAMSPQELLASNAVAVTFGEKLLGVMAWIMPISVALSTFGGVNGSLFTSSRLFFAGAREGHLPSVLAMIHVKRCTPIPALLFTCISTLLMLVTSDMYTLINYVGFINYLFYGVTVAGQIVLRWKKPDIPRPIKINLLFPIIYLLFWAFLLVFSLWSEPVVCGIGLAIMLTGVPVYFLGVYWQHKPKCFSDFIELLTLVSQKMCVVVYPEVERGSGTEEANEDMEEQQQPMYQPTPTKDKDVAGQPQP
Kind of series: Competitive inhibition of [14C]-L-alanine uptake at LAT2 in human MCF7 cells at 50 to 1000 uM measured during 5 mins by liquid scintillation counting. It counts as cell-based. The essentials:
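MCF-7 cells were seeded at 1 × 10^5 cells/well and used one day later. Cells were washed and pre-incubated 10 min at 37 °C in HEPES-buffered HBSS (choline chloride, pH 7.4). Uptake of 10.0 µM [14C]-L-alanine ran 5 min at 37 °C with test agent (1–1000 µM) or DMSO blank. Cells were then given three ice-cold washes, lysed in 0.1 M NaOH and counted by liquid scintillation; n=3.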

Series [7] addresses T1, Large neutral amino acids transporter small subunit 1. The series can be described thus: Competitive inhibition of [14C]-L-leucine uptake at LAT1 in human MCF7 cells at 25 uM preincubated for 10 mins followed by addition of substrate measured during 5 mins by liquid scintillation counting. It counts as cell-based. The essentials:
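MCF-7 cells seeded 1 × 10^5/well, used one day later. Washed and pre-incubated 10 min at 37 °C in choline-chloride HBSS (Na+-free, 25 mM HEPES, pH 7.4), then 5 min at 37 °C with 0.157 µM [14C]-L-leucine plus 1-1000 µM inhibitor (DMSO blank). Ice-cold washes, NaOH lysis, scintillation counting. IC50 by nonlinear regression over 8 concentrations. Mean ± SD, n=3.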

Series [8] has the same target. The series can be described thus: Drug uptake in human MCF7 cells assessed as LAT1 mediated drug transport per mg of protein at 100 uM measured 5 mins after warm wash by HPLC analysis. As to conditions: mcf7, 5 min. It counts as ADME, cell-based. The essentials: as §2
The nature of series [9]: Terminal half life in mouse liver at 23 umol/kg, ip administered as bolus by LC-MS analysis. The class given is ADME, organism-based. As to conditions: read-out: beta t1/2. Put shortly: as §1
In series [10] the target is T1, Large neutral amino acids transporter small subunit 1. Kind of series: Inhibition of LAT1 in human MCF7 cells assessed as potentiation of cisplatin-induced antiproliferative activity by measuring reduction in cell viability at 100 uM measured after 72 hrs by resazurin dye-based fluorimetric analysis. Put shortly: (§3)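 MCF-7 cells seeded 2 × 10^4/well on collagen-coated plates, treated one day later in growth medium with inhibitor (25 or 100 µM) plus bestatin or cisplatin (100 µM) for up to 3 days. Viability read daily by resazurin fluorescence (ex 560/em 590 nm). Viability is treated relative to untreated control. Mean ± SD, n=3.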
On the technique in general: Alamar Blue is a resazurin reagent that responds to reducing activity.

Series [11] is described as follows: fCmax in mouse prostate at 23 umol/kg, ip administered as bolus by LC-MS analysis. The conditions noted are these: in vivo. It counts as ADME, organism-based, Prostate gland. Put shortly:
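Male mice (25 ± 5 g) dosed i.p. as a bolus at 23 µmol/kg in DMSO/hydroxypropyl-β-cyclodextrin/saline vehicle, sampled at time points 10–480 min; plasma and tissue homogenates (1:3 water) analysed by LC-MS. […] Mean ± SEM.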

Series [12] concerns the target T1, Large neutral amino acids transporter small subunit 1. Kind of series: Inhibition of LAT1 in human MCF7 cells assessed as potentiation of cisplatin-induced antiproliferative activity by measuring reduction in cell viability at 25 uM measured after 72 hrs by resazurin dye-based fluorimetric analysis. The essentials: as §3
For series [13] the target is unchanged. The series can be described thus: Inhibition of LAT1 in human MCF7 cells assessed as potentiation of cisplatin-induced antiproliferative activity by measuring reduction in cell viability at 100 uM measured after 48 hrs by resazurin dye-based fluorimetric analysis. Put shortly:
as §3

Series [14] can be described thus: Tmax in mouse heart at 23 umol/kg, ip administered as bolus by LC-MS analysis. It counts as ADME, organism-based. The essentials: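 Adult male mice (25 ± 5 g) given a single i.p. bolus of 23 µmol/kg, dosing solution 1.36 mM in 10% (v/v) DMSO, 20% (w/v) hydroxypropyl-β-cyclodextrin, 0.9% NaCl in water. Decapitation at time points 10–480 min; plasma, brain, liver, prostate, kidney, heart collected. Acetonitrile precipitation with repaglinide internal standard, LC-MS (ESI positive). tmax and t½β taken from concentration-time data; mean ± SEM, n=3.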

Calls of active or inactive are those of the source. The rule behind the calls is not given here.

T1 sequence (Q01650 whole entry): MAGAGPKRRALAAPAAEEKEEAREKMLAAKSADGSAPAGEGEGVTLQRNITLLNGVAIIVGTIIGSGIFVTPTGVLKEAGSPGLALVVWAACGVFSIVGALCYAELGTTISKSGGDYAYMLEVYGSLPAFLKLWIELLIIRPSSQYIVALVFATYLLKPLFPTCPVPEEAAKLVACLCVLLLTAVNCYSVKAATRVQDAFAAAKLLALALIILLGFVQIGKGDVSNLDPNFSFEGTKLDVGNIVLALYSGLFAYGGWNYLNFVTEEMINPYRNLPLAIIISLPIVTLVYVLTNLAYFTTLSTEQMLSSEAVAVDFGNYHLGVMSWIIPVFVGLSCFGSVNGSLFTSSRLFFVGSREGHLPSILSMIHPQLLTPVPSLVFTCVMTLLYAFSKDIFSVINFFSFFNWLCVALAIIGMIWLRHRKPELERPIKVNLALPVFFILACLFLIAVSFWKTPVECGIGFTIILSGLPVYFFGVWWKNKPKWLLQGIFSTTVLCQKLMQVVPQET

What is called IC50 is the concentration needed to halve the response being measured. Read a low IC50 as higher potency. Broadly, the inhibition is the share of the control response that was lost under treatment. Broadly, the fraction unbound is free concentration divided by total concentration. Read a high fraction unbound as much free substance. Usually Tmax stands for the time at which the peak concentration occurs. In turn, `CNC(=O)COc1ccc(-c2c(C#N)c(NC(=O)c3cccc(C[C@H](N)C(=O)O)c3)n3c(nc4ccccc43)c2C#N)cc1` registered an IC50 in series [1] of 18.2 µM. Also, the inhibition entry is “Dose-dependent effect” in series [1] and 55.1% in series [7]. In [2], this compound had a fraction unbound of 0.0144. In [3], this compound showed an AUC of 1426 nmol/g/min. The Drug uptake came to 2.63 nmol/mg in series [4] and 1.43 nmol/mg in series [8]. Further, the outcome in series [5] was Active. Further, in series [6], the inhibition result was “inactive”. Also, in [9], the half-life amounted to 52.8 min. The values for the Activity in series [10], in series [12] and in series [13] were 81.9%, 49.7% and 60.4%, respectively. In addition, in [11], the fCmax turned out to be 0.34 nmol/g. In addition, the Tmax in series [14] is 30 min.
